In brackets after ≈: the same amount, converted by molar mass. Entries after “also recorded” stand apart in the source; their conditions may differ. Values belong to the compound of their own block, whether it stands above or below them.
Assays:
SOD1^G93A [1] = molecular target: T1, SOD1^G93A (Homo sapiens, UniProt P00441, G94A); assay: Intact protein LC-MS of covalent drug candidates with purified SOD1^G93A; format: binding
[2] = molecular target: human serum albumin (HSA) (Homo sapiens, UniProt P02768); format: in vitro ADME; conditions: intact protein LC-MS
albumin = conditions: cited from earlier work
SOD1^G93A [3] = molecular target: T1, SOD1^G93A; assay: In vivo target engagement
Summary of the method: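 Hemizygous B6SJL-Tg(SOD1*G93A)1Gur/J mice (15–30 weeks, either sex) were dosed in PBS or water (<2% final DMSO): 10 mg/kg IV, 12.5 or 30 mg/kg SC, or 20 mg/kg SC with collection at 1 h. Blood and brain underwent chloroform–ethanol extraction, then intact-protein C4 LC-MS for %TE against a 37% METE. Doses were re-estimated as old dose × (METE/%TE). Duplicate.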

[4] = Solubility limit in IV dose formulation; format: physicochemical
SOD1^G93A [5] = molecular target: T1, SOD1^G93A; format: binding; conditions: transgenic ALS^G93A mouse brain homogenate
SOD1^G93A mouse model = conditions: cited from earlier work

human serum albumin (HSA), sequence (P02768 25-609): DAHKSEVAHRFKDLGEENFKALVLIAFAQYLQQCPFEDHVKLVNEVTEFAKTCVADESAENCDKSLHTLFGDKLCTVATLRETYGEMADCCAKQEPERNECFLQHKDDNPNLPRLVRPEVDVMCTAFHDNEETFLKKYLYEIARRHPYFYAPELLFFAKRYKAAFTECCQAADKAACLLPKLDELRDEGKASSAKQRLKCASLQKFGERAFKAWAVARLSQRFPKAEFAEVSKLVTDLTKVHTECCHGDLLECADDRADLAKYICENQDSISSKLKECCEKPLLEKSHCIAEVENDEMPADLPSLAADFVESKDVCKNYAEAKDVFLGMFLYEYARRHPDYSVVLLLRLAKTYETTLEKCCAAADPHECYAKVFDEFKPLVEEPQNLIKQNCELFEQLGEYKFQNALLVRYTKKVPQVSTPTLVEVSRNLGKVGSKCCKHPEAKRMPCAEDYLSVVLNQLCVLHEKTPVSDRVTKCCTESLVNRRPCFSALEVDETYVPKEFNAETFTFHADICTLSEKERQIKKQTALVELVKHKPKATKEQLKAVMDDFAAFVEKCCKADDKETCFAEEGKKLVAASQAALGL
T1 sequence (P00441 2-154 G94A limits assumed): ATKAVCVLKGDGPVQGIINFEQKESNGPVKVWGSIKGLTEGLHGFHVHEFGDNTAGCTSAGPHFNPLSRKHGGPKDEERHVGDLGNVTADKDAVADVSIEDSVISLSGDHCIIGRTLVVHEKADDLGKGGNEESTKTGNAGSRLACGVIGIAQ

SMILES: N.N.[Cl][Pt][Cl] [cisplatin]
proposed MoA confirmed by intact drug-protein mass (D1) (SOD1^G93A [1]): shows the predicted molecular mass

SMILES: C=CC(=O)N1CCC[C@@H](n2nc(-c3ccc(Oc4ccccc4)cc3)c3c(N)ncnc32)C1 [ibrutinib]
covalent binding to HSA [2]: minimal binding; also recorded: limited, but detectable covalent binding

SMILES: CCN(CC)C(=S)SSC(=S)N(CC)CC [disulfiram]
plasma protein binding via albumin (albumin): high plasma protein binding | METE reached in vivo (D5) (SOD1^G93A [3]; at a 20 mg/kg dose imposed by solubility limit): could not be reached | proposed MoA confirmed by intact drug-protein mass (D1) (SOD1^G93A [1]): shows the predicted molecular mass | solubility [4]: 4000 µg/mL (≈ 13.5 mM) | covalent binding to HSA [2]: showed drug-related mass shifts with HSA

SMILES: [O-][S+]1CCCCS1 (stereo not shown) [S-XL6, 1,2-dithiane-1-oxide]
in vivo target engagement, detection of drug-protein complex (SOD1^G93A [3]; brain, 1-hr post-dose via SC): successful detection of cross-linked dimer | proposed MoA confirmed by intact drug-protein mass (D1) (SOD1^G93A [1]): confirms the proposed MoA | covalent binding to HSA [2]: negligible binding; also recorded: no detectable HSA binding | in vitro target engagement in target tissue homogenate (predicted mass shift) (SOD1^G93A [5]): show the predicted mass shifts

SMILES: O=c1c2ccccc2[se]n1-c1ccccc1 [ebselen]
survival (SOD1^G93A mouse model): improves survival | METE reached in vivo (D5) (SOD1^G93A [3]; at ~22% of LD50 (20 mg/kg SC, 1 h)): could not be reached | effect on SOD1 in vivo (modification of SOD1^G93A) (SOD1^G93A [3]; brain and blood of dosed SOD1^G93A mouse): promoting cysteinylation (in brain) and glutathionylation (in blood) | proposed MoA confirmed by intact drug-protein mass (D1) (SOD1^G93A [1]): confirms its proposed MoA | covalent binding to HSA [2]: showed drug-related mass shifts with HSA | in vitro target engagement in target tissue homogenate (predicted mass shift) (SOD1^G93A [5]): show the predicted mass shifts

covalent binding to HSA [2]: negligible binding
SMILES: C=CC(=O)N1CCN(c2nc(=O)n(-c3c(C)ccnc3C(C)C)c3nc(-c4c(O)cccc4F)c(F)cc23)[C@@H](C)C1 [sotorasib]

SMILES: CN(C)C/C=C/C(=O)Nc1cc2c(Nc3ccc(F)c(Cl)c3)ncnc2cc1O[C@H]1CCOC1 [afatinib]
covalent binding to HSA [2]: minimal binding; also recorded: limited, but detectable covalent binding

Reference: article PMC11839910 (Nature Communications, 2025)
